Source: PMC7034990 (Science Advances, 2020)

Biological target: T1, ENaC (Homo sapiens, UniProt P37088+P51168+P51170)
T1 sequence (P37088 1-669): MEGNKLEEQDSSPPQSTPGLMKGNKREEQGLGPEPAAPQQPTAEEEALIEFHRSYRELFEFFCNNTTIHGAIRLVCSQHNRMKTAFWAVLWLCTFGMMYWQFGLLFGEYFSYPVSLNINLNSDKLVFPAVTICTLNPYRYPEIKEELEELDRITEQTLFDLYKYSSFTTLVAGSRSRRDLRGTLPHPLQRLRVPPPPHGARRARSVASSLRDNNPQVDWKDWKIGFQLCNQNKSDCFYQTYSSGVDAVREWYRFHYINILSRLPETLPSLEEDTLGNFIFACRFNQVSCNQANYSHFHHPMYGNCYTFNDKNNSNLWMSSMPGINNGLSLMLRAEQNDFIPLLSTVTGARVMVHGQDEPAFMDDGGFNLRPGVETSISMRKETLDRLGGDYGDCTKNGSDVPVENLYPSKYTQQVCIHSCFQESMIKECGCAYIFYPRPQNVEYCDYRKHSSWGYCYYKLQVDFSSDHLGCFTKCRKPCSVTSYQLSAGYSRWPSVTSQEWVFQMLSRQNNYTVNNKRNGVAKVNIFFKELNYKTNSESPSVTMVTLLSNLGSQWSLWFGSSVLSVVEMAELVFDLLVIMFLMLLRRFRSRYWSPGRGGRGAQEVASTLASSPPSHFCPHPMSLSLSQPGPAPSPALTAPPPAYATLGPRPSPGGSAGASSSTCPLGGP
T1 sequence (P51168 1-640): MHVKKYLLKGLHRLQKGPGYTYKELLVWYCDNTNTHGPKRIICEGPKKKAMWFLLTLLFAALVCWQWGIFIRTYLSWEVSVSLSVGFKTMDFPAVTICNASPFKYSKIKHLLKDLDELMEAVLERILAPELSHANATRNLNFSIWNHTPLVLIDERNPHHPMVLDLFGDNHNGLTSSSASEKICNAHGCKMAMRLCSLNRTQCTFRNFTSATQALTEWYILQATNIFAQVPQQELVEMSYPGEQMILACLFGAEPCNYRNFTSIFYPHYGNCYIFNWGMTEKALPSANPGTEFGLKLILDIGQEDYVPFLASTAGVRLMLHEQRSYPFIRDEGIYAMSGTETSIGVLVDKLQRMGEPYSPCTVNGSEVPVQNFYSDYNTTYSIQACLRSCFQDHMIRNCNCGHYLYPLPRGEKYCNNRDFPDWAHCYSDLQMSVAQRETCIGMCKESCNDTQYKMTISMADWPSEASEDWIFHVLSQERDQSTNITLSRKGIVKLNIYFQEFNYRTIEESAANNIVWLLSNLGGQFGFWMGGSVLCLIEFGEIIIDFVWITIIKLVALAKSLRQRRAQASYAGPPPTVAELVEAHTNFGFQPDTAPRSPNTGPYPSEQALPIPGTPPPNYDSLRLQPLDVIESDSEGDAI
T1 sequence (P51170 1-649): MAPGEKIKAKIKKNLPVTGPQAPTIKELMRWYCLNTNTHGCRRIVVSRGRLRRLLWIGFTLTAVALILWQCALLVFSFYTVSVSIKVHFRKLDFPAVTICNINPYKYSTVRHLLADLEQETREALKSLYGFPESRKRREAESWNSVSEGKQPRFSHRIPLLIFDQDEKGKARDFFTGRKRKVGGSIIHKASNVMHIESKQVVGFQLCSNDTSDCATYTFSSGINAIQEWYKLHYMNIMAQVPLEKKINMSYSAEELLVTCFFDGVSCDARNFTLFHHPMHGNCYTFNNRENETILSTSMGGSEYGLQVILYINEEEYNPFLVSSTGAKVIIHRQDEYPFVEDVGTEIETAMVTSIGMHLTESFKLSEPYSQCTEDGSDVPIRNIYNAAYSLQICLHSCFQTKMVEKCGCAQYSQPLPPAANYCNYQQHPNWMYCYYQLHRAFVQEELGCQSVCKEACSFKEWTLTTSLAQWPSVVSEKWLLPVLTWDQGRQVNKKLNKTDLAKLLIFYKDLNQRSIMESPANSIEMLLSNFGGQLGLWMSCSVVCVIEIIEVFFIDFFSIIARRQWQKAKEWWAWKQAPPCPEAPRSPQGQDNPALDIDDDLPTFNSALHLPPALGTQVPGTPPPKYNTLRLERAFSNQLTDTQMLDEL
Assay: ENaC function from the response to apical amiloride
Format: cell-based
Conditions: amiloride 10 μM; correctors for 24 hr
In short: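 Primary bronchial epithelial cells came from lung-transplant bronchi and were differentiated on porous inserts, then kept 2–3 weeks under air-liquid culture. Correctors or DMSO were given in basolateral medium. Epithelia were mounted in a vertical diffusion chamber, bicarbonate saline (126 mM NaCl, 24 mM NaHCO3, 10 mM glucose) both sides, gassed 5% CO2:95% air, 37°C. Voltage was clamped and short-circuit current recorded. ENaC was blocked with amiloride (10 μM).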

## CN(C(=O)c1cccc(-n2nc(C(F)(F)F)c3c2[C@@H](Oc2ccc(C(=O)O)cc2)CCC3)c1)c1ccc2c(c1)OC(F)(F)O2 [ARN23765]
  amplitude of the response to apical amiloride, ENaC function: modestly reduced
